Test results from ChEMBL document CHEMBL1145833, “Studies on the synthesis and biological properties of non-carrier-added [(125)I and (131)I]-labeled arylalkylidenebisphosphonates: potent bone-seekers for diagnosis and therapy of malignant osseous lesions” (J Med Chem, 2003).

Columns and labels:
Conditions in all cases: in vivo
Mus musculus [1] = organism: Mus musculus; assay: Distribution of compound in liver tissue of mice after 5 hr injection time was determined; type: ADME, organism-based
Procedure, shortened: (§1)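 Healthy athymic nude mice (balb/c nu/nu, 20–25 g, both sexes) received 50–400 KBq radioiodinated bisphosphonate in 100 µL phosphate buffer pH 6–7 by tail-vein injection. Three animals were sacrificed per time point. Tissues were excised, weighed and gamma-counted. Values are % injected dose per gram tissue, mean ± 1 SD, n = 3.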

Rattus norvegicus [2] = organism: Rattus norvegicus; assay: Distribution of compound in liver tissue of rats after 24 hr injection time was determined; type: ADME, organism-based
Procedure, shortened: (§2)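 Healthy congenitally athymic nude rats (Han rnu/rnu Rowett, 60 g, both sexes) received 0.4 MBq radioiodinated bisphosphonate in 200 µL phosphate buffer pH 7 via tail vein. Three rats were sacrificed 24 h post-injection. Excised organs were weighed and gamma-counted. Values are % injected dose per gram tissue, mean ± 1 SD of three rats.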

Rattus norvegicus [3] = organism: Rattus norvegicus; assay: Distribution of compound in lung tissue of rats after 24 hr injection time was determined; type: ADME, organism-based; procedure, shortened: as §2
Mus musculus [4] = organism: Mus musculus; assay: Distribution of compound in lungs tissue of mice after 0.5 h injection time was determined; type: ADME, organism-based, Lung; procedure, shortened: as §1
Mus musculus [5] = organism: Mus musculus; assay: Distribution of compound in lungs tissue of mice after 2 hr injection time was determined; type: ADME, organism-based, Lung; procedure, shortened: as §1
Mus musculus [6] = organism: Mus musculus; assay: Distribution of compound in lungs tissue of mice after 24 hr injection time was determined; type: ADME, organism-based, Lung; procedure, shortened: as §1
Mus musculus [7] = organism: Mus musculus; assay: Distribution of compound in lungs tissue of mice after 5 hr injection time was determined; type: ADME, organism-based, Lung; procedure, shortened: as §1
Mus musculus [8] = organism: Mus musculus; assay: Distribution of compound in skull tissue of mice after 0.5 hr injection time was determined; type: ADME, organism-based; procedure, shortened: as §1
Mus musculus [9] = organism: Mus musculus; assay: Distribution of compound in skull tissue of mice after 2 hr injection time was determined; type: ADME, organism-based; procedure, shortened: as §1
Mus musculus [10] = organism: Mus musculus; assay: Distribution of compound in skull tissue of mice after 24 hr injection time was determined; type: ADME, organism-based; procedure, shortened: as §1
Mus musculus [11] = organism: Mus musculus; assay: Distribution of compound in skull tissue of mice after 5 h injection time was determined; type: ADME, organism-based; procedure, shortened: as §1
Rattus norvegicus [12] = organism: Rattus norvegicus; assay: Distribution of compound in skull tissue of rats after 24 hr injection time was determined; type: ADME, organism-based; procedure, shortened: as §2
Mus musculus [13] = organism: Mus musculus; assay: Distribution of compound in spleen tissue of mice after 0.5 hr injection time was determined; type: ADME, organism-based; procedure, shortened: as §1
Mus musculus [14] = organism: Mus musculus; assay: Distribution of compound in kidneys tissue of mice after 0.5 hr injection time was determined; type: ADME, organism-based, Kidney; procedure, shortened: as §1
Mus musculus [15] = organism: Mus musculus; assay: Distribution of compound in kidneys tissue of mice after 2 hr injection time was determined; type: ADME, organism-based, Kidney; procedure, shortened: as §1
Mus musculus [16] = organism: Mus musculus; assay: Distribution of compound in kidneys tissue of mice after 24 hr injection time was determined; type: ADME, organism-based, Kidney; procedure, shortened: as §1
Mus musculus [17] = organism: Mus musculus; assay: Distribution of compound in kidneys tissue of mice after 5 hr injection time was determined; type: ADME, organism-based, Kidney; procedure, shortened: as §1
Mus musculus [18] = organism: Mus musculus; assay: Distribution of compound in liver tissue of mice after 0.5 hr injection time was determined; type: ADME, organism-based; procedure, shortened: as §1
Mus musculus [19] = organism: Mus musculus; assay: Distribution of compound in liver tissue of mice after 24 hr injection time was determined; type: ADME, organism-based; procedure, shortened: as §1
Mus musculus [20] = organism: Mus musculus; assay: Distribution of compound in heart tissue of mice after 2 hr injection time was determined; type: ADME, organism-based; procedure, shortened: as §1
Mus musculus [21] = organism: Mus musculus; assay: Distribution of compound in heart tissue of mice after 24 hr injection time was determined; type: ADME, organism-based; procedure, shortened: as §1
Mus musculus [22] = organism: Mus musculus; assay: Distribution of compound in heart tissue of mice after 5 hr injection time was determined; type: ADME, organism-based; procedure, shortened: as §1
Rattus norvegicus [23] = organism: Rattus norvegicus; assay: Distribution of compound in heart tissue of rats after 24 hr injection time was determined; type: ADME, organism-based; procedure, shortened: as §2
Mus musculus [24] = organism: Mus musculus; assay: Distribution of compound in intestine tissue of mice after 0.5 hr injection time was determined; type: ADME, organism-based; procedure, shortened: as §1
Mus musculus [25] = organism: Mus musculus; assay: Distribution of compound in intestine tissue of mice after 2 hr injection time was determined; type: ADME, organism-based; procedure, shortened: as §1
Mus musculus [26] = organism: Mus musculus; assay: Distribution of compound in intestine tissue of mice after 24 hr injection time was determined; type: ADME, organism-based; procedure, shortened: as §1
Mus musculus [27] = organism: Mus musculus; assay: Distribution of compound in intestine tissue of mice after 5 hr injection time was determined; type: ADME, organism-based; procedure, shortened: as §1
Rattus norvegicus [28] = organism: Rattus norvegicus; assay: Distribution of compound in intestine tissue of rats after 24 hr injection time was determined; type: ADME, organism-based; procedure, shortened: as §2
Rattus norvegicus [29] = organism: Rattus norvegicus; assay: Distribution of compound in kidney tissue of rats after 24 hr injection time was determined; type: ADME, organism-based; procedure, shortened: as §2
Mus musculus [30] = organism: Mus musculus; assay: Distribution of compound in spleen tissue of mice after 2 hr injection time was determined; type: ADME, organism-based; procedure, shortened: as §1
Mus musculus [31] = organism: Mus musculus; assay: Distribution of compound in spleen tissue of mice after 24 hr injection time was determined; type: ADME, organism-based; procedure, shortened: as §1
Mus musculus [32] = organism: Mus musculus; assay: Distribution of compound in spleen tissue of mice after 5 h injection time was determined; type: ADME, organism-based; procedure, shortened: as §1
Rattus norvegicus [33] = organism: Rattus norvegicus; assay: Distribution of compound in spleen tissue of rats after 24 hr injection time was determined; type: ADME, organism-based; procedure, shortened: as §2
Mus musculus [34] = organism: Mus musculus; assay: Distribution of compound in stomach tissue of mice after 0.5 hr injection time was determined; type: ADME, organism-based; procedure, shortened: as §1
Mus musculus [35] = organism: Mus musculus; assay: Distribution of compound in stomach tissue of mice after 2 hr injection time was determined; type: ADME, organism-based; procedure, shortened: as §1
Mus musculus [36] = organism: Mus musculus; assay: Distribution of compound in stomach tissue of mice after 24 hr injection time was determined; type: ADME, organism-based; procedure, shortened: as §1
Mus musculus [37] = organism: Mus musculus; assay: Distribution of compound in stomach tissue of mice after 5 hr injection time was determined; type: ADME, organism-based; procedure, shortened: as §1
Rattus norvegicus [38] = organism: Rattus norvegicus; assay: Distribution of compound in stomach tissue of rats after 24 hr injection time was determined; type: ADME, organism-based; procedure, shortened: as §2
Mus musculus [39] = organism: Mus musculus; assay: Distribution of compound in thyroid tissue of mice after 0.5 hr injection time was determined; type: ADME, organism-based, Thyroid gland
Procedure, shortened: (§3)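 Healthy athymic nude balb/c nu/nu mice (20–25 g) received 50–400 KBq radioiodinated bisphosphonate in 100 μL phosphate buffer, pH 6–7, by tail-vein injection. Three animals were sacrificed per time point. Thyroid-containing tissue was excised, weighed and gamma-counted. Values are % of injected dose, mean ± 1 SD of three mice.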

Mus musculus [40] = organism: Mus musculus; assay: Distribution of compound in thyroid tissue of mice after 2 hr injection time was determined; type: ADME, organism-based, Thyroid gland; procedure, shortened: as §3
Mus musculus [41] = organism: Mus musculus; assay: Distribution of compound in thyroid tissue of mice after 24 h injection time was determined; type: ADME, organism-based, Thyroid gland; procedure, shortened: as §3
Mus musculus [42] = organism: Mus musculus; assay: Distribution of compound in thyroid tissue of mice after 5 h injection time was determined; type: ADME, organism-based, Thyroid gland; procedure, shortened: as §3
Rattus norvegicus [43] = organism: Rattus norvegicus; assay: Distribution of compound in thyroid tissue of rats after 24 hr injection time was determined; type: ADME, organism-based, Thyroid gland
Procedure, shortened: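 Healthy congenitally athymic nude rats (Han rnu/rnu Rowett, 60 g) received 0.4 MBq radioiodinated bisphosphonate in 200 μL phosphate buffer, pH 7, by tail-vein injection. Three rats were sacrificed 24 h after injection. Thyroid-containing tissue was excised, weighed and gamma-counted. Values are % of injected dose, mean ± 1 SD of three rats.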

Mus musculus [44] = organism: Mus musculus; assay: Distribution of compound in blood tissue of mice after 0.5 hr injection time was determined; type: ADME, organism-based; procedure, shortened: as §1
Mus musculus [45] = organism: Mus musculus; assay: Distribution of compound in blood tissue of mice after 2 hr injection time was determined; type: ADME, organism-based; procedure, shortened: as §1
Mus musculus [46] = organism: Mus musculus; assay: Distribution of compound in blood tissue of mice after 24 hr injection time was determined; type: ADME, organism-based; procedure, shortened: as §1
Mus musculus [47] = organism: Mus musculus; assay: Distribution of compound in blood tissue of mice after 5 h injection time was determined; type: ADME, organism-based; procedure, shortened: as §1
Rattus norvegicus [48] = organism: Rattus norvegicus; assay: Distribution of compound in blood tissue of rats after 24 hr injection time was determined; type: ADME, organism-based; procedure, shortened: as §2
Mus musculus [49] = organism: Mus musculus; assay: Distribution of compound in femur tissue of mice after 0.5 hr injection time was determined; type: ADME, organism-based; procedure, shortened: as §1
Mus musculus [50] = organism: Mus musculus; assay: Distribution of compound in femur tissue of mice after 2 hr injection time was determined; type: ADME, organism-based; procedure, shortened: as §1
Mus musculus [51] = organism: Mus musculus; assay: Distribution of compound in femur tissue of mice after 24 hr injection time was determined; type: ADME, organism-based; procedure, shortened: as §1
Mus musculus [52] = organism: Mus musculus; assay: Distribution of compound in femur tissue of mice after 5 hr injection time was determined; type: ADME, organism-based; procedure, shortened: as §1
Rattus norvegicus [53] = organism: Rattus norvegicus; assay: Distribution of compound in femur tissue of rats after 24 h injection time was determined; type: ADME, organism-based; procedure, shortened: as §2
Mus musculus [54] = organism: Mus musculus; assay: Distribution of compound in heart tissue of mice after 0.5 hr injection time was determined; type: ADME, organism-based; procedure, shortened: as §1
Mus musculus [55] = organism: Mus musculus; assay: Distribution of compound in liver tissue of mice after 2 h injection time was determined; type: ADME, organism-based; procedure, shortened: as §1

Injected (Mus musculus [1]): 2.51%
Injected (Rattus norvegicus [2]): 0.18%
Injected (Rattus norvegicus [3]): 0.05%
Injected (Mus musculus [4]): 5.41%
Injected (Mus musculus [5]): 1.2%
Injected (Mus musculus [6]): 0.54%
Injected (Mus musculus [7]): 0.61%
Injected (Mus musculus [8]): 24.61%
Injected (Mus musculus [9]): 26.49%
Injected (Mus musculus [10]): 21.34%
Injected (Mus musculus [11]): 19.14%
Injected (Rattus norvegicus [12]): 5.84%
Injected (Mus musculus [13]): 2.02%
Injected (Mus musculus [14]): 18.64%
Injected (Mus musculus [15]): 13.3%
Injected (Mus musculus [16]): 5.16%
Injected (Mus musculus [17]): 7.17%
Injected (Mus musculus [18]): 3.88%
Injected (Mus musculus [19]): 2.27%
Injected (Mus musculus [20]): 0.82%
Injected (Mus musculus [21]): 0.18%
Injected (Mus musculus [22]): 0.4%
Injected (Rattus norvegicus [23]): 0.04%
Injected (Mus musculus [24]): 1.07%
Injected (Mus musculus [25]): 1%
Injected (Mus musculus [26]): 0.16%
Injected (Mus musculus [27]): 0.45%
Injected (Rattus norvegicus [28]): 0.03%
Injected (Rattus norvegicus [29]): 0.36%
Injected (Mus musculus [30]): 0.77%
Injected (Mus musculus [31]): 0.49%
Injected (Mus musculus [32]): 0.47%
Injected (Rattus norvegicus [33]): 0.09%
Injected (Mus musculus [34]): 3.22%
Injected (Mus musculus [35]): 1.79%
Injected (Mus musculus [36]): 0.13%
Injected (Mus musculus [37]): 0.38%
Injected (Rattus norvegicus [38]): 0.05%
Injected (Mus musculus [39]): 0.51%
Injected (Mus musculus [40]): 0.19%
Injected (Mus musculus [41]): 0.06%
Injected (Mus musculus [42]): 0.49%
Injected (Rattus norvegicus [43]): 0.02%
Injected (Mus musculus [44]): 15.92%
Injected (Mus musculus [45]): 1.36%
Injected (Mus musculus [46]): 0.09%
Injected (Mus musculus [47]): 0.82%
Injected (Rattus norvegicus [48]): 0.01%
Injected (Mus musculus [49]): 45.03%
Injected (Mus musculus [50]): 45.54%
Injected (Mus musculus [51]): 37.79%
Injected (Mus musculus [52]): 30.3%
Injected (Rattus norvegicus [53]): 16.44%
Injected (Mus musculus [54]): 3.35%
Injected (Mus musculus [55]): 3.36%
Compound: O=P(O)(O)C(O)(Cc1cccc(I)c1)P(=O)(O)O
